Source: ChEMBL document CHEMBL5696442, “Discovery of type II inhibitors of TGFβ-activated kinase 1 (TAK1) and mitogen-activated protein kinase kinase kinase kinase 2 (MAP4K2)” (J Med Chem, 2015)
Active and inactive are the calls of the source. The rule behind the calls is not given here.

Key:
[1] = molecular target: T1, Tyrosine-protein kinase CSK (Homo sapiens, UniProt P41240); assay: Inhibition of CSK (unknown origin) ACT labeling site by KiNativ Profiling analysis
[2] = molecular target: T2, Mitogen-activated protein kinase kinase kinase kinase 2 (Homo sapiens) (UniProt Q12851); assay: Inhibition of MAP4K2 Lys1 labeling site in human A-375 cells at 0.5 uM by KiNativ Profiling analysis relative to control; format: cell-based
T2 sequence (whole entry): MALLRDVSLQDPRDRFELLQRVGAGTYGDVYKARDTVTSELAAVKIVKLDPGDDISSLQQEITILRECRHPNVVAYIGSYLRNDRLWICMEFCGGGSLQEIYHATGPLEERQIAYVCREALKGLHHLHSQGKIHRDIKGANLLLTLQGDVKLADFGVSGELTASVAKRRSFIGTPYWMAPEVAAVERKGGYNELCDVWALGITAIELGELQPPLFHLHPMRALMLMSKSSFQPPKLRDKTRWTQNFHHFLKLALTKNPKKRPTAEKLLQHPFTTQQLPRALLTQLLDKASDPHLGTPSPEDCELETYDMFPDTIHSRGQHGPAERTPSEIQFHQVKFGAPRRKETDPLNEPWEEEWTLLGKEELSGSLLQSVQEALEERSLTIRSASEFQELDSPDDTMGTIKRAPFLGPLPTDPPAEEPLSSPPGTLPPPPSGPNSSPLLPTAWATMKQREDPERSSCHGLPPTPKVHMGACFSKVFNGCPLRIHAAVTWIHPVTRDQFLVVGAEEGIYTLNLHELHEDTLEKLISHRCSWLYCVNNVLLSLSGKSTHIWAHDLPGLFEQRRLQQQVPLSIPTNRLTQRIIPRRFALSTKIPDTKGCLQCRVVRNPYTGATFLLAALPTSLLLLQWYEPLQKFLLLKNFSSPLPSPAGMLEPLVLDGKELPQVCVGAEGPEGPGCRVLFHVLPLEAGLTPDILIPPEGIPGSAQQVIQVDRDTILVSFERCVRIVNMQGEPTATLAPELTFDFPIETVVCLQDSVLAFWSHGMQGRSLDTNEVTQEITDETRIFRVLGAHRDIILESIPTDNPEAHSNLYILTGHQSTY

[3] = molecular target: T3, Tyrosine-protein kinase ABL1 (Homo sapiens, UniProt P00519); assay: Inhibition of ABL ACT labeling site in human Huh-7 cell lysate at 1 uM by KiNativ Profiling analysis relative to control; format: subcellular
[4] = molecular target: T4, Mitogen-activated protein kinase kinase kinase 7 (Homo sapiens) (UniProt O43318); assay: Inhibition of TAK1 Lys2 labeling site in human A-375 cells at 0.5 uM by KiNativ Profiling analysis relative to control; format: cell-based
T4 sequence (whole entry): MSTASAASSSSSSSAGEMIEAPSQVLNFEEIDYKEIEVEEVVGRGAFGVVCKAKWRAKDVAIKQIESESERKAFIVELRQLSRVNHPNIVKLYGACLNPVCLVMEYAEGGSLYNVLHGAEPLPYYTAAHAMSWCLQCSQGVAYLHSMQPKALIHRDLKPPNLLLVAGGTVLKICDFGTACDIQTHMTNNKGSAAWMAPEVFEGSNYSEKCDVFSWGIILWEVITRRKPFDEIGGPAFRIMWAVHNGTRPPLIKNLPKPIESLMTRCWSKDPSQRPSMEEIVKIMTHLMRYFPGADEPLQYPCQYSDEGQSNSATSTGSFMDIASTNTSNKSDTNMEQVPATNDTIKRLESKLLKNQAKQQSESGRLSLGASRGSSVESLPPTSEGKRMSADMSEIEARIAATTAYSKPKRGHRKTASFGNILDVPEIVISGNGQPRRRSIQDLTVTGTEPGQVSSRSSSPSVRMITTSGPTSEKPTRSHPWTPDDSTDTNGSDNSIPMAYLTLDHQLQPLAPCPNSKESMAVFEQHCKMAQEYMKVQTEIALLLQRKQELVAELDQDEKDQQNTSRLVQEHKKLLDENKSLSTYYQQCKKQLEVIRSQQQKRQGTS

[5] = molecular target: T5, Mitogen-activated protein kinase 14 (Homo sapiens, UniProt Q16539); assay: Inhibition of p38 alpha (unknown origin) by KiNativ Profiling analysis
[6] = molecular target: T6, Mitogen-activated protein kinase kinase kinase 20 (Homo sapiens, UniProt Q9NYL2); assay: Inhibition of ZAK Lys1 labeling site in human Huh-7 cell lysate at 1 uM by KiNativ Profiling analysis relative to control; format: subcellular
Target sequence in this assay (Q9NYL2 2-800 limits assumed): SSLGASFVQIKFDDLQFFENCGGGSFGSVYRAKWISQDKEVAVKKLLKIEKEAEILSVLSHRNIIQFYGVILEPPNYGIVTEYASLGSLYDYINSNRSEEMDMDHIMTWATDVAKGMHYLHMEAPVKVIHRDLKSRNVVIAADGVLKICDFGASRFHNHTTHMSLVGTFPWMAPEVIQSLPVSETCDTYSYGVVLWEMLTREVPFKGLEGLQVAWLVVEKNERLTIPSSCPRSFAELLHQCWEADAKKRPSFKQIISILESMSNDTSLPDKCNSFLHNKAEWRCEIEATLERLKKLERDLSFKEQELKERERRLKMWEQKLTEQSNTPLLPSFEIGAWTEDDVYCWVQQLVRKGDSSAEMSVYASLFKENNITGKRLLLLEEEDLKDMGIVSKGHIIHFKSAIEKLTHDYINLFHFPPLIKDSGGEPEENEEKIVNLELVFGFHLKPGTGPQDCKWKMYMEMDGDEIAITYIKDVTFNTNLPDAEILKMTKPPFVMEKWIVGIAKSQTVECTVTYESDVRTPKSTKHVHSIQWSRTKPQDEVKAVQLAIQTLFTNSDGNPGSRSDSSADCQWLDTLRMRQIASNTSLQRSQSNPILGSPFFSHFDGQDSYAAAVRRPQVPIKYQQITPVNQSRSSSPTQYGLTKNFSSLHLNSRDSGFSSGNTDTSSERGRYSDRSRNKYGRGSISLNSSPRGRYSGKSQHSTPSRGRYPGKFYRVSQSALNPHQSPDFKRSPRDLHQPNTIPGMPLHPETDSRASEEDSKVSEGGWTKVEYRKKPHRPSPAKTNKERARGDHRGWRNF

[7] = molecular target: T7, Ephrin type-A receptor 2 (Homo sapiens, UniProt P29317); assay: Inhibition of EphA2 (unknown origin) ACT labeling site by KiNativ Profiling analysis
[8] = test system: BaF3; assay: Antiproliferative activity against parental mouse BaF3 cells harbouring Bcr/Abl assessed reduction in cell viability measured after 48 hrs by Celltiter-glo assay; format: functional, cell-based; conditions: BaF3, 48 h
Method in brief: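 Cells were grown with serial dilutions of compound for 48 h, and viability was read by CellTiter-Glo. IC50 was derived from the dose–response curve. Parental Ba/F3 cells were grown in the presence of interleukin 3. The BCR-ABL line is BCR-ABL-dependent Ba/F3.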

[9] = molecular target: T7, Ephrin type-A receptor 2; assay: Inhibition of EphA2 ACT labeling site in human Huh-7 cell lysate at 1 uM by KiNativ Profiling analysis relative to control; format: subcellular
[10] = molecular target: T5, Mitogen-activated protein kinase 14; assay: Inhibition of p38 alpha in human Huh-7 cell lysate at 1 uM by KiNativ Profiling analysis relative to control; format: subcellular
[11] = test system: BaF3; assay: Antiproliferative activity against parental mouse BaF3 cells assessed reduction in cell viability measured after 48 hrs by Celltiter-glo assay; format: functional, cell-based; conditions: BaF3, 48 h
[12] = molecular target: T8, Mitogen-activated protein kinase kinase kinase 7 (Homo sapiens, UniProt O43318); assay: Inhibition of TAK1 (unknown origin) Lys2 labeling site by KiNativ Profiling analysis
T8 sequence (O43318 whole entry): T4 sequence (whole entry)

[13] = molecular target: T3, Tyrosine-protein kinase ABL1; assay: Inhibition of ABL Lys1 labeling site in human Huh-7 cell lysate at 1 uM by KiNativ Profiling analysis relative to control; format: subcellular
[14] = molecular target: T6, Mitogen-activated protein kinase kinase kinase 20; assay: Inhibition of ZAK (unknown origin) Lys1 labeling site by KiNativ Profiling analysis
Target sequence in this assay (Q9NYL2 whole entry): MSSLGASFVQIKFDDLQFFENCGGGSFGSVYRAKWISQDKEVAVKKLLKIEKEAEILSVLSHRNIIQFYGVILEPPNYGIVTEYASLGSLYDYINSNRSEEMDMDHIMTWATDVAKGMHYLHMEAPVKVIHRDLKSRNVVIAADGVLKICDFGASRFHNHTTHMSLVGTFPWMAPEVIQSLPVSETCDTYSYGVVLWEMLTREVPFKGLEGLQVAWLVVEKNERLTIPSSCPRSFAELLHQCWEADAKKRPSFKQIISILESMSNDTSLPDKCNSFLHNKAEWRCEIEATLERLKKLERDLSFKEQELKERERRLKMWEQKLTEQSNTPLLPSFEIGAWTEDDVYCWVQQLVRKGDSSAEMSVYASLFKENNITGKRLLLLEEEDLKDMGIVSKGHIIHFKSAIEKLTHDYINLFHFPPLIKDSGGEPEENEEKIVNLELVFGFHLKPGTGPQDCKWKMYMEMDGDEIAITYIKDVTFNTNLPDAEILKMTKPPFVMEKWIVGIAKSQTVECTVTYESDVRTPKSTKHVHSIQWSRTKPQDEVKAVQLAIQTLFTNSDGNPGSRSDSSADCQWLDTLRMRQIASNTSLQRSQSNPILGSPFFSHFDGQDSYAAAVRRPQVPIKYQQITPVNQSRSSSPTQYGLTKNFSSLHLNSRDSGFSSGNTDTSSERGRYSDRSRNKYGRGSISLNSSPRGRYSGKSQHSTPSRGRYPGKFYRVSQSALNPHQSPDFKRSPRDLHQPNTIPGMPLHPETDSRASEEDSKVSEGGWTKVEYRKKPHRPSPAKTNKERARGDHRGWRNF

[15] = molecular target: T1, Tyrosine-protein kinase CSK; assay: Inhibition of CSK ACT labeling site in human Huh-7 cell lysate at 1 uM by KiNativ Profiling analysis relative to control; format: subcellular
[16] = molecular target: T9, Mitogen-activated protein kinase kinase kinase kinase 2 (Homo sapiens, UniProt Q12851); assay: Inhibition of MAP4K2 (unknown origin) Lys1 labeling site by KiNativ Profiling analysis
T9 sequence (Q12851 whole entry): T2 sequence (whole entry)

[17] = Cmax in Swiss albino mouse at 10 mg/kg, po measured upto 24 hrs by LC/MS/MS analysis; format: ADME, organism-based; conditions: in vivo
[18] = AUC last in Swiss albino mouse at 10 mg/kg, po measured upto 24 hrs by LC/MS/MS analysis; format: ADME, organism-based; conditions: in vivo
[19] = Volume of distribution at steady state in Swiss albino mouse at 1 mg/kg, iv measured upto 24 hrs by LC/MS/MS analysis; format: ADME, organism-based; conditions: in vivo
Method in brief: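 Blood was sampled at 0, 0.083, 0.25, 0.5, 1, 2, 4, 8, 12 and 24 h (three mice per point, K2EDTA). Plasma was precipitated with acetonitrile and quantified by LC/MS/MS (LLOQ 1.138 ng/mL).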

[20] = Half life in Swiss albino mouse at 1 mg/kg, iv measured upto 24 hrs by LC/MS/MS analysis; format: ADME, organism-based; conditions: in vivo
Method in brief: (§1)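 Male Swiss albino mice. […] Blood was taken into K2EDTA from three mice per time point, from 0 to 24 h. Plasma was precipitated with acetonitrile and analysed by LC/MS/MS (LLOQ 1.138 ng/mL).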

[21] = AUC last in Swiss albino mouse at 1 mg/kg, iv measured upto 24 hrs by LC/MS/MS analysis; format: ADME, organism-based; conditions: in vivo; method in brief: as §1
[22] = Cmax in Swiss albino mouse at 1 mg/kg, iv measured upto 24 hrs by LC/MS/MS analysis; format: ADME, organism-based; conditions: in vivo; method in brief: as §1
[23] = molecular target: T10, Tyrosine-protein kinase Fes/Fps (Homo sapiens, UniProt P07332); assay: Inhibition of FES Lys1 labeling site in human Huh-7 cell lysate at 1 uM by KiNativ Profiling analysis relative to control; format: subcellular
[24] = molecular target: Tyrosine-protein kinase Fer (Homo sapiens, UniProt P16591); assay: Inhibition of FER (unknown origin) ACT labeling site by KiNativ Profiling analysis
[25] = molecular target: T10, Tyrosine-protein kinase Fes/Fps; assay: Inhibition of FES (unknown origin) by KiNativ Profiling analysis
[26] = Oral bioavailability in Swiss albino mouse at 10 mg/kg measured upto 24 hrs by LC/MS/MS analysis; format: ADME, organism-based; conditions: in vivo
Method in brief: (§2)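 Blood was taken at 0, 0.25, 0.5, 1, 2, 4, 6, 8, 12 and 24 h from three mice per time point, into K2EDTA. Plasma was acetonitrile-precipitated and analyzed by LC/MS/MS (LLOQ 1.138 ng/mL).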

[27] = Tmax in Swiss albino mouse at 10 mg/kg, po measured upto 24 hrs by LC/MS/MS analysis; format: ADME, organism-based; conditions: in vivo; method in brief: as §2
[28] = test system: MEF; assay: Inhibition of TGF-beta induced SMAD2 phosphorylation level in TAK1 deficient mouse MEF cells at low concentration incubated for 1 hr followed by TGF-beta stimulation by Western blot analysis; format: functional, cell-based
Method in brief: (§3)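 TAK1-null MEFs grown in DMEM with 10% FBS, 2 mM L-glutamine and penicillin/streptomycin at 37 °C under 5% CO2. Inhibitors added 1 h before TGFβ (50 pM, 45 min). Cells lysed in ice-cold buffer with phosphatase and protease inhibitors, extracts cleared at 16000g, then p38 and SMAD2 phosphorylation assessed by Western blot.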

[29] = test system: MEF; assay: Inhibition of TGF-beta induced p38 MAPK phosphorylation level in TAK1 deficient mouse MEF cells at low concentration incubated for 1 hr followed by TGF-beta stimulation by Western blot analysis; format: functional, cell-based; method in brief: as §3
[30] = test system: MEF; assay: Inhibition of IL-1 induced p38 MAPK phosphorylation level in TAK1 deficient mouse MEF cells at low concentration incubated for 1 hr followed by IL-1 stimulation by Western blot analysis; format: functional, cell-based
Method in brief: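 WT and TAK1-null MEFs were grown in DMEM with 10% FBS, then held in 0.1% FBS for 16 h. Cells were pretreated with inhibitor for 1 h, then stimulated with mouse IL-1α (5 ng/mL, 10 min). Cells were lysed in ice-cold buffer, and extracts were cleared at 16000g and analysed by Western blot.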

[31] = test system: MEF; assay: Inhibition of TGFbeta induced SMAD2 phosphorylation level in TAK1 deficient mouse MEF cells at low concentration incubated for 1 hr followed by TGFbeta stimulation by Western blot analysis

T3 sequence (P00519 whole entry): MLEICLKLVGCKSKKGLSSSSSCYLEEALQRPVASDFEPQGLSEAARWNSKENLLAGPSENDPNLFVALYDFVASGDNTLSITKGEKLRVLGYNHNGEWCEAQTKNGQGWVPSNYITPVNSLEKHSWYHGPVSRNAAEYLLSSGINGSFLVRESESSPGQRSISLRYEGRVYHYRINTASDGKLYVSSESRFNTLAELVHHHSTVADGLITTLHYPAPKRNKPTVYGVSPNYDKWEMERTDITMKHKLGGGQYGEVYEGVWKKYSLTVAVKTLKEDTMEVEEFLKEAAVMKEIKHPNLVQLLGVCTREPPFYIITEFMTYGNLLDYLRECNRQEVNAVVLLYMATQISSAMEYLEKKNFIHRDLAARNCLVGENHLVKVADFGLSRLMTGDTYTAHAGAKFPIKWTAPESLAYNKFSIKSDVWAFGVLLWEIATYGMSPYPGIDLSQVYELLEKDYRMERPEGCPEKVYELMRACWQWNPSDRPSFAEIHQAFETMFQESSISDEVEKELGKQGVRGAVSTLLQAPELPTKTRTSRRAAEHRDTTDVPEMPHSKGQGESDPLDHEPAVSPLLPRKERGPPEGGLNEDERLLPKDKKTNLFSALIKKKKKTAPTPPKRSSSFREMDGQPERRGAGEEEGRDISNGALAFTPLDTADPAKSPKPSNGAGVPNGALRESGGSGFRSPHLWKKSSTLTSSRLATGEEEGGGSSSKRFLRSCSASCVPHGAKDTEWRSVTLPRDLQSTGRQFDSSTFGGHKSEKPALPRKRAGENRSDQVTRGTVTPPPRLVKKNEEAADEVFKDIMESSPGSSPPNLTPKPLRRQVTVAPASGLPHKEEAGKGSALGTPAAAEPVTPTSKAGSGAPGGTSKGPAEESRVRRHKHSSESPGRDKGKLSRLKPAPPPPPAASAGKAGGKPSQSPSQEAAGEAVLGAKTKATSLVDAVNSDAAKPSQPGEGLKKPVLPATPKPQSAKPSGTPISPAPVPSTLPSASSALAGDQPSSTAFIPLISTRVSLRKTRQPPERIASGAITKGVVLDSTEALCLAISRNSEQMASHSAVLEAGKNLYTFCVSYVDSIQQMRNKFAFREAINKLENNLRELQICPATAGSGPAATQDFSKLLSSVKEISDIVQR
T5 sequence (Q16539 whole entry): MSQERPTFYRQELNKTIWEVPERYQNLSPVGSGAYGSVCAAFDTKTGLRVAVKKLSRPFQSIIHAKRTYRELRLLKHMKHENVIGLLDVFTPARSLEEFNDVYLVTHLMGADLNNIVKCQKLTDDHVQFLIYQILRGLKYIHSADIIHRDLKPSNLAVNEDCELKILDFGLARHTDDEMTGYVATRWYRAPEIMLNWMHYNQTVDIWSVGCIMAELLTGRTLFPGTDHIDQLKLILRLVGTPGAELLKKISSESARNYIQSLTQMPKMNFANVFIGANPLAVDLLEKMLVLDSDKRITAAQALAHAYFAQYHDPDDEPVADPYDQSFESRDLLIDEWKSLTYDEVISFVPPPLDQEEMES
T10 sequence (P07332 whole entry): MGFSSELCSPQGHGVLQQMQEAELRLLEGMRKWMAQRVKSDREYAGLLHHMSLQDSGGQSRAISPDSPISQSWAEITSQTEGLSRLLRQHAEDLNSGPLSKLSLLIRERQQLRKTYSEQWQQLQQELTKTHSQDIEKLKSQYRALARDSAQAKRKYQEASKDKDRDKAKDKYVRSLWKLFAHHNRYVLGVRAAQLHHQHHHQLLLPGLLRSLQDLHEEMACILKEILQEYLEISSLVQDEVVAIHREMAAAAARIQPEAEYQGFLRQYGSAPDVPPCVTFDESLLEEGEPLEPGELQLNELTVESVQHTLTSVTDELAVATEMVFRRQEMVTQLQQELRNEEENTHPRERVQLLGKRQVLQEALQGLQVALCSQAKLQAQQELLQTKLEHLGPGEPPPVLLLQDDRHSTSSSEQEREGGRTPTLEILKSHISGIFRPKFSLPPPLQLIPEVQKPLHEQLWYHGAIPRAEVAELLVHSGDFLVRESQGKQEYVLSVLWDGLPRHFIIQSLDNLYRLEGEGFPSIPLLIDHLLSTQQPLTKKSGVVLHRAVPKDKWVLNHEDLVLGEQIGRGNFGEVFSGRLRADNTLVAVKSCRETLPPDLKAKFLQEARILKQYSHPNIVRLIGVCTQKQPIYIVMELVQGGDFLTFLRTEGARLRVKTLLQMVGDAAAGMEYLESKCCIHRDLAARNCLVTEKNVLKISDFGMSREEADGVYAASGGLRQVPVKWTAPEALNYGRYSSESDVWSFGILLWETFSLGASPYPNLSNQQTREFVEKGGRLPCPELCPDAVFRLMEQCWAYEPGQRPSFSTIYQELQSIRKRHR
T7 sequence (P29317 whole entry): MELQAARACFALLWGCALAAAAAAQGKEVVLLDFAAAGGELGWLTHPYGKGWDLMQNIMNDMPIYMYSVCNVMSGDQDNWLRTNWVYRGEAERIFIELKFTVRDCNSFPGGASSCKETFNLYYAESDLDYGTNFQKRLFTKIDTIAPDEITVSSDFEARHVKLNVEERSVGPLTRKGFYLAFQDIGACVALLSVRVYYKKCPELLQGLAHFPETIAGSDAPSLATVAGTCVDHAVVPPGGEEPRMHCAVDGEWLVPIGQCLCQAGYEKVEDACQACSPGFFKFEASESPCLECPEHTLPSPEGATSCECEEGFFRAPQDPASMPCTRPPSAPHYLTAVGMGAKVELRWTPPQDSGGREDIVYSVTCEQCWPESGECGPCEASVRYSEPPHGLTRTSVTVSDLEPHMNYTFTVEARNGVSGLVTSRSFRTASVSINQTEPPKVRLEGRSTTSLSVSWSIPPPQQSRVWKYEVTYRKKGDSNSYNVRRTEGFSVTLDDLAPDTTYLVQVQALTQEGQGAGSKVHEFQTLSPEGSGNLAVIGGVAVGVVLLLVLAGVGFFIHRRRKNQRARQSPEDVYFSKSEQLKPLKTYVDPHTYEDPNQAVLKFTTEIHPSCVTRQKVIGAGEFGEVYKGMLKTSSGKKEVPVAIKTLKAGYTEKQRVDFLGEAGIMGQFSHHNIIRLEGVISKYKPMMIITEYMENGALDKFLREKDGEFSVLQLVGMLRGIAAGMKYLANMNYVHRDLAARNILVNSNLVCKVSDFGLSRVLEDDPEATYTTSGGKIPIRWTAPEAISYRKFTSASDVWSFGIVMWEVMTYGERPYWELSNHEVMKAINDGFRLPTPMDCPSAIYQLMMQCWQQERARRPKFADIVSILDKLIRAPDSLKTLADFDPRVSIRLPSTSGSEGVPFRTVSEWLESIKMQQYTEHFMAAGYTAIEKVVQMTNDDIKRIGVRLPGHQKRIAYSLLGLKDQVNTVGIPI

Compound | inhibition [2] [%] | inhibition [3] [%] | inhibition [4] [%] | IC50 [5] [nM] | inhibition [6] [%] | IC50 [8] [nM] | inhibition [10] [%] | IC50 [11] [nM] | IC50 [12] [nM] | IC50 [14] [nM] | IC50 [16] [nM] | Cmax [17] [ng/mL] | AUClast [18] [ng·h/mL] | Vdss [19] [L/kg] | t1/2 [20] [h] | AUClast [21] [ng·h/mL] | Cmax [22] [ng/mL] | F [26] [%] | Tmax [27] [h] | further results
CCN1CCN(Cc2ccc(NC(=O)c3ccc(C)c(CCc4cnc5[nH]ccc5c4OC)c3)cc2C(F)(F)F)CC1 | 84.3 | 92.8 | 74.3 | 70.1 | > 96 | 10 | 91.8 | 4810 | 217 | 72.5 | 20.6 | – | – | – | – | – | – | – | – | IC50 [1]: 12.5 nM; IC50 [7]: 77.1 nM; inhibition [9]: 80.9%; inhibition [13]: 77.2%; inhibition [15]: 89.9%
CCN1CCN(Cc2ccc(NC(=O)c3ccc(C)c(Oc4ncnc5[nH]c(C)cc45)c3)cc2C(F)(F)F)CC1 | > 94 | 59.6 | 57.7 | 149 | – | 20 | 82.8 | > 10000 | 41.1 | – | 18.2 | 233 | 2136 | 5.42 | 2.94 | 554 | 317 | 38.6 | 4 | inhibition [23]: 82.7%; IC50 [24]: 74.8 nM; IC50 [25]: 69.7 nM
CCN1CCN(Cc2ccc(NC(=O)c3ccc(C)c(Oc4ncnc5[nH]ncc45)c3)cc2C(F)(F)F)CC1 | 89.9 | 93 | 86.5 | 29.8 | 95.2 | 55 | 96.6 | 7910 | 75.5 | 127 | 43.8 | 61.3 | 186.2 | 6.1 | 0.87 | 167.9 | 280.3 | 11.1 | 0.5 | –
COc1cc(O)c2c(c1)/C=C/C[C@H](O)[C@H](O)C(=O)/C=C\C[C@H](C)OC2=O | – | – | – | – | – | – | – | – | – | – | – | – | – | – | – | – | – | – | – | inhibition [28]: Active; inhibition [29]: Active; inhibition [30]: Active; inhibition [31]: Active
